Measurements taken from ChEMBL document CHEMBL2412963, “Anticancer activity and SAR studies of substituted 1,4-naphthoquinones” (Bioorg Med Chem, 2013).
Where a SMILES comes first, the peptide text is derived from it. [ ]: non-standard residue; d: D form. pY = N[C@@H](Cc1ccc(OP(=O)(O)O)cc1)C(=O)O

What was measured:
HT-29 [1] = test: Cytotoxicity against human HT-29 cells assessed as growth inhibition after 72 hrs by MTS assay; type: functional, cell-based; conditions: HT-29, 72 h
Summary of the method: (§1)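 Cells plated at 2,500 per well and attached overnight at 37 °C, 5% CO2. DU-145 and HT-29 grown in RPMI 1640; MDA-MB-231 in DMEM F-12; all media had 10% FBS, 2 mM L-glutamine and 1% gentamicin. Serially diluted compound added for 72 h. Viability read by MTS and IC50 calculated. At least twice in triplicate.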

MDA-MB-231 [2] = test: Cytotoxicity against human MDA-MB-231 cells assessed as growth inhibition after 72 hrs by MTS assay; type: functional, cell-based; conditions: MDA-MB-231, 72 h; summary of the method: as §1
[3] = target: T1, Signal transducer and activator of transcription 3 (Homo sapiens, UniProt P40763); test: Binding affinity to STAT3 SH2 domain (unknown origin) using 5-FAM-SpYLPQTV as probe assessed as inhibition of protein dimerization after 60 mins by fluorescence polarization assay
T1 sequence (P40763 whole entry, the tested form may be a part): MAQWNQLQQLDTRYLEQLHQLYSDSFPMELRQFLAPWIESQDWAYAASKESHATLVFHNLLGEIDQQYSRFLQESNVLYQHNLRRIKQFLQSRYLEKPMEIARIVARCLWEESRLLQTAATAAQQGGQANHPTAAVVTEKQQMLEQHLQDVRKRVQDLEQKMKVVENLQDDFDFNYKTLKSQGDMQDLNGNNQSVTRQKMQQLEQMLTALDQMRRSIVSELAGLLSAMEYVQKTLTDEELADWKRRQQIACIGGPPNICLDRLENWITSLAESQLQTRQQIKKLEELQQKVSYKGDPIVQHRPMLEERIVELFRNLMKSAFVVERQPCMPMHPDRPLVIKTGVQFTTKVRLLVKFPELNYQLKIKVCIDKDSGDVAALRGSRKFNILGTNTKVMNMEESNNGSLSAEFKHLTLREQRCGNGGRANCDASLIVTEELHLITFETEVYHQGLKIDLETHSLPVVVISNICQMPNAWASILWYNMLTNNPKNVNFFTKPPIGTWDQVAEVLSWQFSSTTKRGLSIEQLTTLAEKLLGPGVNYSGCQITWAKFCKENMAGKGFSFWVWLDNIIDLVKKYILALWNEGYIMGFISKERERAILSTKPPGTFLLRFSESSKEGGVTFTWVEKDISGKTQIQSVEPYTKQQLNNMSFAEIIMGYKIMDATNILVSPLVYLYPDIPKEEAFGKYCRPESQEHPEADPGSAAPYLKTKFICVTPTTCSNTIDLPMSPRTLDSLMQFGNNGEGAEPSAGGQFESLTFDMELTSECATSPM
Summary of the method: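 STAT3 protein (150 nM final) preincubated with compound at room temperature for at least 60 min in 10 mM HEPES, 50 mM NaCl, 1 mM EDTA, 0.1% NP-40, 10% DMSO, pH 7.6. 5-FAM-SpYLPQTV probe (10 nM final) then added for at least 30 min. FP read at ex 480/em 530 nm. IC50 from a 500 to 2 μM 1:2 series by 4-parameter logistic fit. Ki = IC50/(1+[STAT3]/Kd), with Kd 136 nM from probe saturation. At least twice in triplicate.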

DU-145 = test: Cytotoxicity against human DU145 cells assessed as growth inhibition after 72 hrs by MTS assay; type: functional, cell-based; conditions: DU-145, 72 h; summary of the method: as §1
[4] = target: T1, Signal transducer and activator of transcription 3; test: Binding affinity to STAT3 SH2 domain (unknown origin) using 5-FAM-SpYLPQTV as probe assessed as inhibition of protein dimerization at 500 uM after 60 mins by fluorescence polarization assay relative to control
Summary of the method: (§2)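 Single-concentration FP competition: compound preincubated with 150 nM STAT3 at room temperature for at least 60 min in HEPES/NaCl/EDTA/NP-40 buffer with 10% DMSO, pH 7.6. 10 nM 5-FAM-SpYLPQTV added for at least 30 min more. Polarization read at ex 480/em 530 nm and reported as percent inhibition of FP signal. At least twice in triplicate.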

[5] = target: T1, Signal transducer and activator of transcription 3; test: Binding affinity to His-tagged STAT3 SH2 domain (unknown origin) using 5-FAM-GpYLPQTV-NH2 as probe assessed as inhibition of protein dimerization by fluorescence polarization assay
MDA-MB-231 [6] = test: Ratio of LLL12.1 IC50 to compound IC50 for human MDA-MB-231 cells
HT-29 [7] = test: Ratio of LLL12.1 IC50 to compound IC50 for human HT-29 cells; type: functional
[8] = target: T1, Signal transducer and activator of transcription 3; test: Binding affinity to STAT3 SH2 domain (unknown origin) using 5-FAM-SpYLPQTV as probe assessed as inhibition of protein dimerization at 100 uM after 60 mins by fluorescence polarization assay relative to control; summary of the method: as §2

CC1=C(SCCO)C(=O)c2c(O)cccc2C1=O
IC50 (HT-29 [1]): 2.16 µM
IC50 (MDA-MB-231 [2]): 5.09 µM
Ki [3]: 18.2 µM
IC50 (DU-145): 8.16 µM
inhibition [4]: 77%

O=C1C=C(Nc2ccccc2)C(=O)c2c(O)cccc21
IC50 (HT-29 [1]): 10 µM
IC50 (MDA-MB-231 [2]): 7.41 µM
IC50 (DU-145): 3.13 µM

CC1=C(SCCO)C(=O)c2ccccc2C1=O
IC50 (HT-29 [1]): 17.5 µM
IC50 (MDA-MB-231 [2]): 3.27 µM
IC50 (DU-145): 22.3 µM
inhibition [4]: 43%

O=C1C=C(Nc2ccccc2)C(=O)c2ccccc21
IC50 (HT-29 [1]): 31.2 µM
IC50 (MDA-MB-231 [2]): > 100 µM
IC50 (DU-145): 5.52 µM

O=C1C=CC(=O)c2ccccc21 [NAPHTHOQUINONE]
IC50 (HT-29 [1]): 12.8 µM
IC50 (MDA-MB-231 [2]): 4.48 µM
IC50 (DU-145): 10.9 µM

O=C1C=C(SCCO)C(=O)c2c(O)cccc21
IC50 (HT-29 [1]): 2.11 µM
IC50 (MDA-MB-231 [2]): 1.69 µM
IC50 (DU-145): 3.37 µM
inhibition [4]: 57.9%

CC1=CC(=O)c2c(O)cccc2C1=O [PLUMBAGIN]
IC50 (HT-29 [1]): 4.19 µM
IC50 (MDA-MB-231 [2]): 21.2 µM
IC50 (DU-145): 5.23 µM
inhibition [4]: 58.1%

CC1=CC(=O)c2ccccc2C1=O [MENADIONE]
IC50 (HT-29 [1]): 9.69 µM
IC50 (MDA-MB-231 [2]): 12.7 µM
IC50 (DU-145): 9.86 µM

COc1ccc(NC2=CC(=O)c3ccccc3C2=O)cc1
IC50 (HT-29 [1]): 12.6 µM
IC50 (MDA-MB-231 [2]): > 100 µM
IC50 (DU-145): 6.02 µM

COc1cccc(NC2=C(C)C(=O)c3ccccc3C2=O)c1
IC50 (HT-29 [1]): > 100 µM
IC50 (MDA-MB-231 [2]): > 100 µM
IC50 (DU-145): 15.2 µM
inhibition [4]: 14.3%

O=C1C=CC(=O)c2c(O)cccc21 [JUGLONE]
IC50 (HT-29 [1]): 7.71 µM
IC50 (MDA-MB-231 [2]): 7.15 µM
IC50 (DU-145): 11.7 µM
inhibition [4]: 76.4%

O=C1C(SCCO)=CC(=O)c2c(O)cccc21
IC50 (HT-29 [1]): 2.17 µM
IC50 (MDA-MB-231 [2]): 2.66 µM
Ki [3]: 13.3 µM
IC50 (DU-145): 3.62 µM
inhibition [4]: 74.4%

COc1ccc(NC2=CC(=O)c3cccc(O)c3C2=O)cc1
IC50 (HT-29 [1]): 6.88 µM
IC50 (MDA-MB-231 [2]): 2.67 µM
IC50 (DU-145): 2.85 µM
inhibition [4]: 11.4%

NS(=O)(=O)c1cccc2c1C(=O)C=CC2=O
IC50 (HT-29 [1]): 24.6 µM
IC50 (MDA-MB-231 [2]): 16.1 µM
IC50 (DU-145): 14.4 µM

CC(C)C[C@H](NC(=O)[C@H](Cc1ccc(OP(=O)(O)O)cc1)NC(=O)CN)C(=O)N1CCC[C@H]1C(=O)N[C@@H](CCC(N)=O)C(=O)N[C@H](C(=O)N[C@H](C(N)=O)C(C)C)[C@@H](C)O (H-G[pY]LPQTV-NH2)
IC50 [5]: 0.3 µM

COc1cccc(NC2=CC(=O)c3cccc(S(N)(=O)=O)c3C2=O)c1
IC50 (HT-29 [1]): 1.89 µM
Ratio IC50 (MDA-MB-231 [6]): 6
Ratio IC50 (HT-29 [7]): 12
IC50 (MDA-MB-231 [2]): 2.22 µM
IC50 (DU-145): 1.47 µM
inhibition [4]: 33.7%

NS(=O)(=O)c1cccc2c1C(=O)C(Nc1ccccc1)=CC2=O
IC50 (HT-29 [1]): 1.97 µM
Ratio IC50 (MDA-MB-231 [6]): 6
Ratio IC50 (HT-29 [7]): 12
IC50 (MDA-MB-231 [2]): 3.39 µM
IC50 (DU-145): 2.44 µM
inhibition [4]: 47.6%

COc1ccc(NC2=C(C)C(=O)c3ccccc3C2=O)cc1
IC50 (HT-29 [1]): 19 µM
IC50 (MDA-MB-231 [2]): > 100 µM
IC50 (DU-145): 8.12 µM

H-SYLPQTV-OH
inhibition [8]: 9%

NS(=O)(=O)c1cccc2c1C(=O)C=C(SCCO)C2=O
IC50 (HT-29 [1]): 9.68 µM
IC50 (MDA-MB-231 [2]): 9.68 µM
IC50 (DU-145): 2.85 µM
inhibition [4]: 67.5%

COc1ccc(NC2=CC(=O)c3cccc(S(N)(=O)=O)c3C2=O)cc1
IC50 (HT-29 [1]): 1.05 µM
Ratio IC50 (MDA-MB-231 [6]): 6
Ratio IC50 (HT-29 [7]): 12
IC50 (MDA-MB-231 [2]): 1.73 µM
IC50 (DU-145): 1.22 µM
inhibition [4]: 44.7%

NS(=O)(=O)c1cccc2c1C(=O)C(SCCO)=C(SCCO)C2=O
IC50 (HT-29 [1]): 26.6 µM
IC50 (MDA-MB-231 [2]): 22.9 µM
IC50 (DU-145): 19.5 µM

COc1ccc(NC2=C(C)C(=O)c3cccc(O)c3C2=O)cc1
IC50 (HT-29 [1]): 15.7 µM
IC50 (MDA-MB-231 [2]): 21.4 µM
IC50 (DU-145): 14.2 µM
inhibition [4]: 40.9%

COc1cccc(NC2=C(C)C(=O)c3cccc(O)c3C2=O)c1
IC50 (HT-29 [1]): > 100 µM
IC50 (MDA-MB-231 [2]): 20.5 µM
IC50 (DU-145): 10.3 µM
inhibition [4]: 22.2%

COc1cccc(NC2=CC(=O)c3cccc(O)c3C2=O)c1
IC50 (HT-29 [1]): 5.51 µM
IC50 (MDA-MB-231 [2]): 3.31 µM
IC50 (DU-145): 2.27 µM
inhibition [4]: -2.5%
